Experimental data as given in ChEMBL document CHEMBL1157800, “Hasubanan alkaloids with delta-opioid binding affinity from the aerial parts of Stephania japonica” (J Nat Prod, 2010).

Columns and labels:
Type in all cases: cell membranes
[1] = biological target: Delta-type opioid receptor (Homo sapiens, UniProt P41143); test: Displacement of [3H]deltorphin-2 from human delta opioid receptor expressed in HEK293 cell membrane
[2] = biological target: Mu-type opioid receptor (Homo sapiens) (UniProt P35372); test: Displacement of [3H]naloxone from mu opioid receptor expressed in CHO cell membrane at 10 uM
Mu-type opioid receptor (Homo sapiens), sequence (P35372 whole entry): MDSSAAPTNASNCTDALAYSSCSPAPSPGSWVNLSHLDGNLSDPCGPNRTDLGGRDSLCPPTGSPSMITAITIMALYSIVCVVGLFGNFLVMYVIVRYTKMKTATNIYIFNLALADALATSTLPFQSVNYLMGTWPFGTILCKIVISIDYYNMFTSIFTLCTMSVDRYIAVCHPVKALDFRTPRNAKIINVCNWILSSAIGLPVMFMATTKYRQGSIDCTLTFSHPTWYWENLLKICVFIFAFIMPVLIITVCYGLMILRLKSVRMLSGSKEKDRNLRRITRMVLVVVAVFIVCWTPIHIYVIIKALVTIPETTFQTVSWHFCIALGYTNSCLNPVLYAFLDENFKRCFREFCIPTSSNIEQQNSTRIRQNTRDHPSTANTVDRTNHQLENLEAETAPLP
Method in brief: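 Filtration binding with recombinant human µ receptor CHO cell membranes (0.017 mg/mL) and [3H]-naloxone (0.66 nM). Buffer: 50 mM Tris, 10 mM MgCl2, 1 mM EDTA, pH 7.4. Incubated 90 min, including 60 min shaking, at ca. 23 °C. Harvested onto PEI-presoaked GF/B mats, oven-dried at 50 °C, then liquid scintillation counted.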

[3] = biological target: Kappa-type opioid receptor (Homo sapiens) (UniProt P41145); test: Displacement of [3H]naloxone from kappa opioid receptor expressed in HEK293 cell membrane at 10 uM
Kappa-type opioid receptor (Homo sapiens), sequence (P41145 whole entry): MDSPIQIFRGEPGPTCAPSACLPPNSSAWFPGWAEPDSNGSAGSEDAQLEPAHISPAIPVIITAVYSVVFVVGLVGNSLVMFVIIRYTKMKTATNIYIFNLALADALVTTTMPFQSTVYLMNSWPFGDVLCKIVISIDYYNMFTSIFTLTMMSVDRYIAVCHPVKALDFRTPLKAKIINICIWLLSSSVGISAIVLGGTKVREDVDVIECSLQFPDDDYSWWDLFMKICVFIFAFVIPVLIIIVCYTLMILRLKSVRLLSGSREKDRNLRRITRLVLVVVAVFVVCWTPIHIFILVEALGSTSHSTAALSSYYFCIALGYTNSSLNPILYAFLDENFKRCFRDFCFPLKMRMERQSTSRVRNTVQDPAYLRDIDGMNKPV

Delta-type opioid receptor, sequence (P41143 whole entry): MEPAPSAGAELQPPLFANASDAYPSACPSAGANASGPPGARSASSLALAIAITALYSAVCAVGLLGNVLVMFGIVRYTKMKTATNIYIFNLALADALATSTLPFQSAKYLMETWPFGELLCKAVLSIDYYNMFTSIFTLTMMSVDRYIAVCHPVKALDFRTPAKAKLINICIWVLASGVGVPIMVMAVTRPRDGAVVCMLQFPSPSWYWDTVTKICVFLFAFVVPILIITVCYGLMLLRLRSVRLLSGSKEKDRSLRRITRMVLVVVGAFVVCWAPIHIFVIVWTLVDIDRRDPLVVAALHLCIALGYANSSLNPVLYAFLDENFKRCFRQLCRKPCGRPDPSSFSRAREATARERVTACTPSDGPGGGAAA

SMILES: COc1ccc(/C=C/C(=O)O[C@H]2C[C@]34CCN(C)[C@@]35C[C@H](O[C@]5(OC)[C@H]2OC)c2ccc(OC)c(O)c24)cc1O
- IC50 [1]: 11.3 µM
- inhibition [2]: 56%
- inhibition [3]: 0%

SMILES: COC1=C(OC)[C@]23CCc4ccc(OC)c(O)c4[C@@]2(CC1=O)CC(=O)N3C
- IC50 [1]: 17 µM
- inhibition [2]: 49%
- inhibition [3]: 0%

SMILES: COc1ccc2c(c1O)[C@@]13CCN(C)[C@@]14C[C@@H]2O[C@]4(OC)[C@@H](OC)[C@@H](O)C3
- IC50 [1]: 2.1 µM
- inhibition [2]: 68%
- inhibition [3]: 0%

SMILES: COc1ccc2c(c1O)[C@@]13CC(=O)N(C)[C@@]14C[C@@H]2O[C@]4(OC)[C@@H](OC)[C@@H](OC(=O)/C=C/c1ccccc1)C3
- IC50 [1]: 5.1 µM
- inhibition [2]: 74%
- inhibition [3]: 0%

SMILES: COc1ccc2c(c1O)[C@@]13CCN(C)[C@@]14C[C@@H]2O[C@]4(O)[C@@H](OC)[C@@H](O)C3 [LONGANINE]
- IC50 [1]: 0.7 µM
- inhibition [2]: 68%
- inhibition [3]: 0%

SMILES: COC1=C(OC)[C@]23CCc4ccc(OC)c(O)c4[C@]2(CCN3C)CC1=O [AKNADININE]
- IC50 [1]: 46 µM
- inhibition [2]: 68%
- inhibition [3]: 0%

SMILES: COC1=C2[C@@H]3Cc4ccc(OC)c(O)c4[C@]2(CCN3)C[C@H](O)[C@@H]1O [SINOCOCULINE]
- IC50 [1]: 37 µM
- inhibition [2]: 54%
- inhibition [3]: 0%

SMILES: COC1=CC[C@]23CCN(C)[C@@]24C[C@H](O[C@@]14O)c1ccc(OC)c(O)c13 [PROSTEPHABYSSINE]
- IC50 [1]: 5.5 µM
- inhibition [2]: 67%
- inhibition [3]: 0%

SMILES: COc1ccc2c(c1O)[C@@]13CCN(C)[C@@]14C[C@@H]2O[C@]4(OC)[C@@H](O)[C@@H](OC(=O)/C=C/c1ccccc1)C3
- IC50 [1]: 2.5 µM
- inhibition [2]: 54%
- inhibition [3]: 0%
